The values that follow come from ChEMBL document CHEMBL2150928, “Symmetric kv1.5 blockers discovered by focused screening” (ACS Med Chem Lett, 2012).

In brackets after ≈: the same amount, converted by molar mass. Activity calls are given as the source filed them. No cut-off for these calls is given here.

Data set [1] concerns the target Potassium voltage-gated channel subfamily A member 5 (Homo sapiens, UniProt P22460). Description: Inhibition of human Kv1.5 ion channel after 3 mins by high-throughput planar patch clamp assay. The method in brief:
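Electrophysiology run on IonWorks high-throughput planar patch clamp, following a previously published method. IC50 values come from concentration-response testing of compounds retested for LC/MS purity.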

Data set [2] in a line: Apparent permeability from apical to basolateral side of human Caco2 cells. As to conditions: Caco-2. In kind it is ADME, cell-based.
Data set [3] can be described thus: Oral bioavailability in rat. In kind it is ADME, organism-based. Conditions: in vivo.
Data set [4] can be described thus: Volume of distribution at steady state in iv dosed rat. In kind it is ADME, organism-based. Conditions: in vivo, read-out: Vdss.
Data set [5] concerns the target Voltage-gated inwardly rectifying potassium channel KCNH2 (Homo sapiens, UniProt Q12809). Nature of the data set: Inhibition of human ERG expressed in CHOK1 cells. In kind it is cell-based, CHO-K1.
Data set [6] can be described thus: Intrinsic clearance in human hepatocytes assessed per million cells. As to conditions: read-out: CLH. In kind it is ADME, cell-based, Hepatocyte.
A short description of data set [7]: Fraction unbound in human plasma. In kind it is ADME, cell-free.
Data set [8] in a line: Intrinsic clearance in human liver microsomes at 50 uM up to 45 mins. In kind it is ADME, Microsome. Conditions: read-out: CLH.
The nature of data set [9]: Half life in iv dosed rat. In kind it is ADME, organism-based. Conditions: in vivo.
Data set [10] in a line: Aqueous solubility of the compound at pH 7.4 after 24 hrs. In kind it is physicochemical. Conditions: aqueous medium.
Data set [11] in a line: Clearance in iv dosed rat. In kind it is ADME, organism-based. Conditions: in vivo.
The nature of data set [12]: Octanol-water distribution coefficient, log D of the compound at pH 7.4 by shake-flask method. In kind it is physicochemical.
The target of a further data set is Cytochrome P450 3A4 (Homo sapiens, UniProt P08684). Description: Inhibition of human recombinant CYP3A4 expressed in Escherichia coli. In kind it is ADME.
Cytochrome P450 3A4, sequence (P08684 whole entry): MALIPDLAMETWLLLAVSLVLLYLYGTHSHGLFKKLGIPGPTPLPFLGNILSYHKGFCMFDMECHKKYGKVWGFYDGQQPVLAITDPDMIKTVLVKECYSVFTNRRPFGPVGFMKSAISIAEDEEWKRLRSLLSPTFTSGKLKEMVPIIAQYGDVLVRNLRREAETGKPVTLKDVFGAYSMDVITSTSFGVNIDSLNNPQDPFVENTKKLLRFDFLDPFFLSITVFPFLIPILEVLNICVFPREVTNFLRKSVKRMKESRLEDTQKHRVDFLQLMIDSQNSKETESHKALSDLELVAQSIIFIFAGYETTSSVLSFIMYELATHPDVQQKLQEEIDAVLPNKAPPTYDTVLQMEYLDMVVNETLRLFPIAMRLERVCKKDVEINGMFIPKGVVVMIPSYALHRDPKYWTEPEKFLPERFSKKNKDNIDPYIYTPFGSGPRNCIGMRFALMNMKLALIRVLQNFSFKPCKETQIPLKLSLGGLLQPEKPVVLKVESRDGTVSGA
The nature of data set [13]: Dissociation constant, pKa of the compound. In kind it is physicochemical.
The target in another data set is Cytochrome P450 2D6 (Homo sapiens, UniProt P10635). Description: Inhibition of human recombinant CYP2D6 expressed in Escherichia coli. In kind it is ADME.
Cytochrome P450 2D6, sequence (P10635 whole entry): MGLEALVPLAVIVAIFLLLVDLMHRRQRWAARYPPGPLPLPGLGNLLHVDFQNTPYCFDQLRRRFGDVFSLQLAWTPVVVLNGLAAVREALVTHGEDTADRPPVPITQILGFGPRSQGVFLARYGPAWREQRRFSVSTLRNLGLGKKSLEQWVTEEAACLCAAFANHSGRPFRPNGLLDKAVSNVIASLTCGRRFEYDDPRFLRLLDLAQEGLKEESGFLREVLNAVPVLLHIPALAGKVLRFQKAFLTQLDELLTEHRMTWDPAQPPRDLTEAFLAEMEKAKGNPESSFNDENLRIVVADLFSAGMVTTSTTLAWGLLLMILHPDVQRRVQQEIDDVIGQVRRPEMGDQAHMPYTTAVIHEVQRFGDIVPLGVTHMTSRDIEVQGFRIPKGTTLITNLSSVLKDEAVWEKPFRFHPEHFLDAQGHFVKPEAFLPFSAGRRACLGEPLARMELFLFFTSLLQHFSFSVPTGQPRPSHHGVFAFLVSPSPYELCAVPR

Potassium voltage-gated channel subfamily A member 5, sequence (P22460 whole entry): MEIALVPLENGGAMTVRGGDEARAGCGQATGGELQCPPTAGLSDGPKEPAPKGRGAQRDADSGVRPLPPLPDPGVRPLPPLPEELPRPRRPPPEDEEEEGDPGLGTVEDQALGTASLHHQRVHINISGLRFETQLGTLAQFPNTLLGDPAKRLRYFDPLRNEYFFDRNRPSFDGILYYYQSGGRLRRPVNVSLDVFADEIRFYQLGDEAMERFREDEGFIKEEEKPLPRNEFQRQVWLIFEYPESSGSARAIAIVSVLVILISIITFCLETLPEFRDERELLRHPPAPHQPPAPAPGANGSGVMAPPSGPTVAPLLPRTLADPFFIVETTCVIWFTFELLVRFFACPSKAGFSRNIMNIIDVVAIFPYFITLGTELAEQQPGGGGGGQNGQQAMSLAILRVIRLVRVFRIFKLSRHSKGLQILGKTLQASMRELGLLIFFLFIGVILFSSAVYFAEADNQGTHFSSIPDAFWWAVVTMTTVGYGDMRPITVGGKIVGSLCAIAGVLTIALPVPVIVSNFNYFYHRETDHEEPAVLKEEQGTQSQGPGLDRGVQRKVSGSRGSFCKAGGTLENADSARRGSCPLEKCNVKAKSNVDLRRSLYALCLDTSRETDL
Voltage-gated inwardly rectifying potassium channel KCNH2, sequence (Q12809 whole entry): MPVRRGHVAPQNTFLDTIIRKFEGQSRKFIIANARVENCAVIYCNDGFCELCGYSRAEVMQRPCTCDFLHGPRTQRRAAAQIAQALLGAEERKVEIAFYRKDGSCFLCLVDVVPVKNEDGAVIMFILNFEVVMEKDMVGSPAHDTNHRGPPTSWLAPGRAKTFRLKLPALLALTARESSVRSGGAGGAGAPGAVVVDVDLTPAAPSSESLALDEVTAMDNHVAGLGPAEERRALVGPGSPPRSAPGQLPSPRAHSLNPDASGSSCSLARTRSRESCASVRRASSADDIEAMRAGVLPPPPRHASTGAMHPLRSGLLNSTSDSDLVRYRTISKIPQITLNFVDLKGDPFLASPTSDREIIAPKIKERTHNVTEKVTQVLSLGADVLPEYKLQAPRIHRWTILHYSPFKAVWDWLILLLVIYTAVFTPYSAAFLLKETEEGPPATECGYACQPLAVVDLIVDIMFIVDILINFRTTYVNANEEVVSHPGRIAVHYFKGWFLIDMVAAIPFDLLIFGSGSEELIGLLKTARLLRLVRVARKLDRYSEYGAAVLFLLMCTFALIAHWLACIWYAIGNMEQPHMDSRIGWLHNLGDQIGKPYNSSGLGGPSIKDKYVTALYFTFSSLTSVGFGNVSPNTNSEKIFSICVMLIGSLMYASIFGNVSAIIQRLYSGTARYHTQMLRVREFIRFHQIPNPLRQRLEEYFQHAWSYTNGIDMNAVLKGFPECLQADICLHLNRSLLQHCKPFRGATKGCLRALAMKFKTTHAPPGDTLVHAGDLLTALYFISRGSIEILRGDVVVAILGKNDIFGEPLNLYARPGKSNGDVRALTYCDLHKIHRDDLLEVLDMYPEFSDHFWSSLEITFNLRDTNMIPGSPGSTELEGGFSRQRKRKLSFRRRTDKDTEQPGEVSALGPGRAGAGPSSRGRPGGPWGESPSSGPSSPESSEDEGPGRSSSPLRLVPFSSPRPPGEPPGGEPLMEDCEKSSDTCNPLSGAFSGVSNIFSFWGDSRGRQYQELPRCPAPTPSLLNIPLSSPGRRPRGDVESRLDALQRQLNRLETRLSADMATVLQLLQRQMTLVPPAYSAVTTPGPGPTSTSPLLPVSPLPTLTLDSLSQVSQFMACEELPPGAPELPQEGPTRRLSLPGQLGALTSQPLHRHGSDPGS

As to `c1ccc([C@@H]([C@H](c2ccccc2)N2CCCC2)N2CCCC2)cc1`, the IC50 was 0.3 µM in [1], 31.6 µM in data set [5], 12.6 µM at Cytochrome P450 3A4 and 0.316 µM at Cytochrome P450 2D6. For the same molecule, in [2], the Papp A→B amounted to 13.3 ×10⁻⁶ cm/s. The bioavailability in data set [3] came out at 48.9%. Also, in [4], the Vd worked out at 6.4 L/kg. In addition, the hepatocyte CLint in data set [6] was less than 4 µL/min/1e6 cells. In addition, the unbound share (fraction unbound) in [7] came to 0.17. For the same molecule, the microsomal CLint at 50 µM in data set [8] stood at 21.6 µL/min/mg. The molecule also gave a half-life in [9] of 7.1 h. The solubility at 24 h in data set [10] was determined as 100 µM (≈ 32 µg/mL). This molecule also had a clearance in [11] of 10.8 mL/min/kg. This molecule also had a pH-dependent lipophilicity (logD) in data set [12] of 3.3. This molecule came in with a pKa in [13] of 10.5.
Take `CN(C)[C@@H](c1ccccc1)[C@@H](O)c1ccccc1`: the inhibition entry in data set [1] is “inactive”.
Regarding `OC(c1ccccc1)C(c1ccccc1)N1CCNCC1` (centres undefined), the inhibition entry in data set [1] is “inactive”.
In the case of `c1ccc([C@@H]([C@H](c2ccccc2)N2CCCCC2)N2CCCCC2)cc1`, the concentration for half-maximal inhibition (IC50) in data set [1] is 0.2 µM; in data set [5], 31.6 µM; at Cytochrome P450 3A4, 15.8 µM; on Cytochrome P450 2D6, 0.316 µM. For the same molecule, the Papp A→B in data set [2] was 10.2 ×10⁻⁶ cm/s. For the same molecule, the bioavailability in data set [3] was 26.6%. Further, the hepatocyte CLint in data set [6] is less than 4 µL/min/1e6 cells. This molecule also displayed an unbound share (fraction unbound) in data set [7] of 0.099. Also, the microsomal CLint at 50 µM in data set [8] amounted to 17.6 µL/min/mg. The solubility at 24 h in [10] was found to be 81 µM (≈ 28.2 µg/mL). In data set [12], this molecule came in with a logD of 4.1. Further, in data set [13], the pKa was found to be 11.4.
On to `NC(c1ccccc1)C(O)c1ccccc1` (centres undefined), for which the inhibition result in [1] is “inactive”.
Same read-out and setting: then `c1ccc(C2NCCOC2c2ccccc2)cc1` (centres undefined), with “inactive”; and `O[C@@H](c1ccccc1)[C@@H](c1ccccc1)N1CCCCC1`, with “inactive”.
In the case of `CC(=O)NC(c1ccccc1)C(O)c1ccccc1` (centres undefined), in data set [1], the inhibition entry was “inactive”.
For the molecule `OC(c1ccccc1)C(NC1CCCCC1)c1ccccc1` (centres undefined), in data set [1], the inhibition entry was “inactive”.
On the same count and under the same terms, next, `O=C(Cc1ccccc1)N[C@@H](c1ccccc1)[C@@H](O)c1ccccc1`: “inactive”.
The molecule `CC(C)[C@@H]1CC[C@@H](C)C[C@@H]1P(=O)(c1ccccc1)c1ccccc1` came in with a pH-dependent lipophilicity (logD) in data set [12] of 6.
With `O[C@@H](c1ccccc1)[C@H](c1ccccc1)N1CCOCC1`, the inhibition entry in data set [1] was “inactive”.
The same measure, in the same setting: then `CCCOc1ccc(C(O)C(c2ccccc2)N2CCCC2)cc1` (centres undefined), with “inactive”.
For `O[C@@H](c1ccccc1)[C@H](c1ccccc1)N1CCCC1`, in data set [1], the inhibition entry was “inactive”.
Regarding `c1ccc([C@H]([C@@H](c2ccccc2)N2CCCC2)N2CCCC2)cc1`, the IC50 in data set [1] is 0.6 µM; in data set [5], 31.6 µM; on Cytochrome P450 3A4, 12.6 µM; on Cytochrome P450 2D6 it was 0.2 µM. For the same molecule, in data set [2], the Papp A→B stood at 14 ×10⁻⁶ cm/s. The bioavailability in data set [3] is 15.6%. In addition, the Vd in [4] came out at 7.9 L/kg. Also, the hepatocyte CLint in data set [6] was less than 4 µL/min/1e6 cells. Moreover, in data set [7], the unbound share (fraction unbound) is 0.17. The microsomal CLint at 50 µM in data set [8] is 12 µL/min/mg. In addition, the half-life in data set [9] was 1 h. In data set [10], this molecule came in with a solubility at 24 h of 92 µM (≈ 29.5 µg/mL). This molecule yielded a clearance in data set [11] of 91.8 mL/min/kg. This molecule came in with a pH-dependent lipophilicity (logD) in data set [12] of 3.2. The molecule also displayed a pKa in data set [13] of 10.4.
With `c1ccc([C@H]([C@@H](c2ccccc2)N2CCCCC2)N2CCCCC2)cc1`, the IC50 in data set [1] was 0.2 µM; in [5], 25.1 µM; on Cytochrome P450 3A4, 20 µM; at Cytochrome P450 2D6, 0.126 µM. Moreover, the Papp A→B in data set [2] worked out at 10.3 ×10⁻⁶ cm/s. Besides, the bioavailability in data set [3] amounted to 103%. In data set [4], the Vd amounted to 16.4 L/kg. In addition, the hepatocyte CLint in data set [6] is less than 4 µL/min/1e6 cells. Moreover, the fraction unbound in data set [7] was 0.065. For the same molecule, in data set [8], the microsomal CLint at 50 µM was determined as 14.1 µL/min/mg. In [9], the half-life was 15.1 h. The solubility at 24 h in data set [10] is 95 µM (≈ 33.1 µg/mL). In [11], this molecule gave a clearance of 13.1 mL/min/kg. This molecule also gave a log distribution coefficient (logD) in data set [12] of 4. For the same molecule, in data set [13], the pKa amounted to 11.
